From ChEMBL document CHEMBL1145483, “A Candida albicans petite mutant strain with uncoupled oxidative phosphorylation overexpresses MDR1 and has diminished susceptibility to fluconazole and voriconazole” (2007)
Converted amounts (≈) assume the structure as drawn.

Assays:
Type in all cases: functional
Candida albicans [1] = assay: Antimicrobial activity against Candida albicans SC5314 after 24 hrs by broth macrodilution method; settings: SC5314, 24 h
How it was run: (§1)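 MICs were determined by standard broth macrodilution following the NCCLS M27-A yeast reference method, with readings at 24 h and 48 h. Strains were parental SC5314 and P5, a petite mutant with uncoupled oxidative phosphorylation recovered from SC5314 after serial passage through mouse spleens.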

Candida albicans [2] = assay: Antimicrobial activity against Candida albicans P5 after 24 hrs by broth macrodilution method; settings: P5, 24 h; how it was run: as §1
Candida albicans [3] = assay: Antimicrobial activity against Candida albicans SC5314 after 48 hrs by broth macrodilution method; settings: SC5314, 48 h; how it was run: as §1
Candida albicans [4] = assay: Antimicrobial activity against Candida albicans P5 after 48 hrs by broth macrodilution method; settings: P5, 48 h; how it was run: as §1
Candida albicans [5] = assay: Ratio of MIC for Candida albicans P5 mutant to MIC for Candida albicans SC5314
How it was run: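 The ratio is the P5 MIC divided by the SC5314 MIC, with both MICs obtained by standard broth macrodilution (NCCLS M27-A yeast reference method) and read at 24 h and 48 h. P5 is a petite mutant of SC5314 with uncoupled oxidative phosphorylation.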

| SMILES | MIC (Candida albicans [1]) [µg/mL] | MIC (Candida albicans [2]) [µg/mL] | MIC (Candida albicans [3]) [µg/mL] | MIC (Candida albicans [4]) [µg/mL] | Ratio (Candida albicans [5]) |
| --- | --- | --- | --- | --- | --- |
| C[C@@H]1[C@H](O)[C@@H](C)/C=C/C=C/C=C/C=C/C=C/C=C/C=C/[C@H](O[C@@H]2O[C@H](C)[C@@H](O)[C@H](N)[C@@H]2O)C[C@@H]2O[C@](O)(C[C@@H](O)C[C@@H](O)[C@H](O)CC[C@@H](O)C[C@@H](O)CC(=O)O[C@H]1C)C[C@H](O)[C@H]2C(=O)O [AMPHOTERICIN B] | 0.06 (≈ 0.0649 µM) | 0.06 (≈ 0.0649 µM) | 0.125 (≈ 0.135 µM) | 0.125 (≈ 0.135 µM) |  |
| CCCCNC(=O)n1c(NC(=O)OC)nc2ccccc21 [BENOMYL] | 20 (≈ 68.9 µM) | 20 (≈ 68.9 µM) | 20 (≈ 68.9 µM) | 20 (≈ 68.9 µM) |  |
| C[C@H]1CCC/C=C/[C@@H]2C[C@H](O)C[C@H]2[C@H](O)/C=C/C(=O)O1 [BREFELDIN A] | 4 (≈ 14.3 µM) | 16 (≈ 57.1 µM) | 8 (≈ 28.5 µM) | 32 (≈ 114 µM) |  |
| C/C=C/C/C=C/CCC(=O)[C@H]1O[C@H]1C(N)=O [CERULENIN] | 2 (≈ 8.96 µM) | 4 (≈ 17.9 µM) | 2 (≈ 8.96 µM) | 8 (≈ 35.8 µM) |  |
| C[C@@H]1C[C@@H]([C@H](O)CC2CC(=O)NC(=O)C2)C(=O)[C@@H](C)C1 [CYCLOHEXIMIDE] | 400 (≈ 1420 µM) | 400 (≈ 1420 µM) | 400 (≈ 1420 µM) | 800 (≈ 2840 µM) |  |
| OC(Cn1cncn1)(Cn1cncn1)c1ccc(F)cc1F [FLUCONAZOLE] | 0.125 (≈ 0.408 µM) | 1 (≈ 3.27 µM) | 0.125 (≈ 0.408 µM) | 1 (≈ 3.27 µM) | 8 |
| CN(C)c1ccc(C(=C2C=CC(=[N+](C)C)C=C2)c2ccc(N(C)C)cc2)cc1.[Cl-] [GENTIAN VIOLET] | 0.2 | 0.2 | 0.4 | 0.4 |  |
| CCC(C)n1ncn(-c2ccc(N3CCN(c4ccc(OC[C@H]5CO[C@](Cn6cncn6)(c6ccc(Cl)cc6Cl)O5)cc4)CC3)cc2)c1=O (stereo not given in full) [ITRACONAZOLE] | 0.016 (≈ 0.0227 µM) | 0.016 (≈ 0.0227 µM) | 0.016 (≈ 0.0227 µM) | 0.016 (≈ 0.0227 µM) |  |
| CC(=O)N1CCN(c2ccc(OC[C@H]3CO[C@](Cn4ccnc4)(c4ccc(Cl)cc4Cl)O3)cc2)CC1 [KETOCONAZOLE] | 0.064 (≈ 0.12 µM) | 0.064 (≈ 0.12 µM) | 0.064 (≈ 0.12 µM) | 0.064 (≈ 0.12 µM) |  |
| CC/N=c1\cc2oc3cc(NCC)c(C)cc3c(-c3ccccc3C(=O)OCC)c-2cc1C.Cl [RHODAMINE 6G HYDROCHLORIDE] | 8 | 8 | 8 | 8 |  |
| Cc1cc(C)nc(NC(=O)NS(=O)(=O)c2ccccc2C(=O)O)n1 [SULFOMETURON] | 10 (≈ 28.5 µM) | 10 (≈ 28.5 µM) | 10 (≈ 28.5 µM) | 10 (≈ 28.5 µM) |  |
| C[C@@H](c1ncncc1F)[C@](O)(Cn1cncn1)c1ccc(F)cc1F [VORICONAZOLE] | 0.004 (≈ 0.0115 µM) | 0.032 (≈ 0.0916 µM) | 0.004 (≈ 0.0115 µM) | 0.032 (≈ 0.0916 µM) | 8 |
